Laboratory results taken from publication PMC4427559 (Drug development and industrial pharmacy, 2015).
Converted amounts (≈) assume the structure as drawn.

Legend:
[1] = cited from earlier work
[2] = Solution state pH stability in USP buffers at 37 °C; format: physicochemical; conditions: for Degradation half-life t½: calculated from k
Procedure, shortened: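 Test compound (1 mg/mL acetonitrile stock) added 1:10 to 0.2 M USP buffers (n = 3) in amber vials. Buffers were HCl (pH 2), acid phthalate (pH 3–4), neutralized phthalate (pH 5), phosphate (pH 6–7) and borate (pH 8–10). Incubation at 37 °C, light-protected. Quantified by isocratic C18 HPLC-UV at 300 nm with warfarin IS. Log % remaining plotted against time; half-lives from first-order kinetics.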

[3] = cited from earlier work; remark: listed apart in the source
[4] = Stability in human plasma at 37 °C; format: in vitro ADME
[5] = Plasma protein binding by ultracentrifugation/ultrafiltration; format: in vitro ADME, human; conditions: 37 °C
[6] = Solubility in common solvents, shaker method, HPLC; format: physicochemical
[7] = Stability in rat plasma at 37 °C; format: in vitro ADME; conditions: male, Sprague Dawley

- Original concentration remaining ([2]; acidic and neutral conditions, at 193 h): More than 70%
- Degradation rate constant k ([2]; pH 2, hydrochloric acid buffer 0.2 M): 0.000506 h⁻¹
- Degradation rate constant k ([2]; pH 3, acid phthalate buffer 0.2 M): 0.000353 h⁻¹
- Degradation rate constant k ([2]; pH 4, acid phthalate buffer 0.2 M): 0.000151 h⁻¹
- Degradation rate constant k ([2]; pH 5, neutralized phthalate buffer 0.2 M): 0.00011 h⁻¹
- Degradation rate constant k ([2]; pH 6, phosphate buffer 0.2 M): 0.000147 h⁻¹
- Degradation half-life t½ ([2]; pH 6, phosphate buffer 0.2 M): 195.5 days
- Degradation rate constant k ([2]; pH 7, phosphate buffer 0.2 M): 0.00247 h⁻¹
- Resveratrol remaining ([2]; pH 8, 9 or 10, at 50 and 80 h): Less than 2%
- Degradation rate constant k ([2]; pH 8, borate buffer 0.2 M): 0.0488 h⁻¹
- Degradation rate constant k ([2]; pH 9, borate buffer 0.2 M): 0.4000 h⁻¹
- Degradation half-life t½ ([2]; pH 9, borate buffer 0.2 M): 0.0722 days
- Degradation rate constant k ([2]; pH 10, borate buffer 0.2 M): 0.0335 h⁻¹
- half-life at 50 µg/mL [4]: 54 h
- Bound fraction (%) ±standard deviation (n = 6) ([5]; human plasma spiked at 5 µg/mL): 98.2 ± 0.41%
- Bound fraction (%) ±standard deviation (n = 6) ([5]; human plasma spiked at 12.5 µg/mL): 98.5 ± 0.23%
- Bound fraction (%) ±standard deviation (n = 6) ([5]; human plasma spiked at 25 µg/mL): 98.3 ± 0.33%
- Plasma protein binding (mean) ([5]; human plasma, over 5, 12.5 and 25 µg/mL): 98%
- fraction unbound at 30 min ([5]; human, human plasma, Plasma protein binding (mean), over 5, 12.5 and 25 µg/mL): 0.017
- Solubility ([6]; PEG-400, room temperature (25 °C), mean, n = 3): 373.85 mg/mL (≈ 1640 mM)
- Solubility in words ([6]; water): not soluble
- half-life at 50 µg/mL [7]: 25 h
SMILES: Oc1ccc(/C=C/c2cc(O)cc(O)c2)cc1 [resveratrol, trans-3,5,4′-trihydroxystilbene]
- Water solubility [1]: 0.05 mg/mL
- pKa1 [3]: 8.8
- pKa2 [3]: 9.8
- pKa3 [3]: 11.4
